In ChEMBL document CHEMBL5705899 (Biochem J, 2014):
Activity calls are given as the source filed them.

Columns and labels:
[1] = target: Serine/threonine-protein kinase N2 (Homo sapiens) (UniProt Q16513); assay: Inhibition of human PRK2 at 1 uM using RBER-CHKtide as substrate in presence of 33P-ATP by ProQinase assay
[2] = target: Homeodomain-interacting protein kinase 1 (Homo sapiens) (UniProt Q86Z02); assay: Inhibition of human HIPK1 at 1 uM using RBER-CHKtide as substrate in presence of 33P-ATP by ProQinase assay
[3] = target: Mitogen-activated protein kinase kinase kinase 1 (Homo sapiens) (UniProt Q13233); assay: Inhibition of recombinant human N-terminal GST/C-terminal His6-tagged MEKK1 ((877 to 1563 residues) expressed in Escherichia coli assessed as remaining activity at 1 uM using MBP as substrate incubated for 30 mins in presence of [gamma-33P]ATP by filter binding method relative to control
[4] = target: Serine/threonine-protein kinase PLK3 (Homo sapiens) (UniProt Q9H4B4); assay: Inhibition of human PLK3 at 1 uM using casein as substrate in presence of 33P-ATP by ProQinase assay
[5] = target: Serine/threonine-protein kinase VRK1 (Homo sapiens) (UniProt Q99986); assay: Inhibition of human VRK1 at 1 uM using RBER-CHKtide as substrate in presence of 33P-ATP by ProQinase assay
[6] = target: Homeodomain-interacting protein kinase 3 (Homo sapiens) (UniProt Q9H422); assay: Inhibition of recombinant human N-terminal GST-tagged HIPK3 (161 to 562 residues) expressed in Escherichia coli assessed as remaining activity at 1 uM using MBP as substrate incubated for 30 mins in presence of [gamma-33P]ATP by filter binding method relative to control
[7] = target: Ribosomal protein S6 kinase alpha-5 (Homo sapiens) (UniProt O75582); details: Sf21, dose 1.0 µM, time 30.0 min
[8] = target: Calcium/calmodulin-dependent protein kinase type 1D (Homo sapiens) (UniProt Q8IU85); assay: Inhibition of human CAMK1D at 1 uM using RBER-CHKtide as substrate in presence of 33P-ATP by ProQinase assay
[9] = target: TGF-beta receptor type-2 (Homo sapiens) (UniProt P37173); assay: Inhibition of human TGFBR2 at 1 uM using RB-S6P as substrate in presence of 33P-ATP by ProQinase assay
[10] = target: Casein kinase 2 (Homo sapiens) (UniProt P67870+P68400+P19784+Q8NEV1); assay: Inhibition of CK2 (unknown origin) assessed as remaining activity at 1 uM relative to control; format: protein assay
How it was run: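 Dundee panel of 140 protein kinases, tested at a single 1 μM concentration. Each assay was run in triplicate. Remaining activity is expressed relative to a control reaction without inhibitor, as mean ± S.D. Conditions for each kinase were those of the screening centre.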

[11] = target: Serine/threonine-protein kinase 26 (Homo sapiens) (UniProt Q9P289); assay: Inhibition of human MST4 at 1 uM using RB-CTF as substrate in presence of 33P-ATP by ProQinase assay
[12] = target: Tyrosine-protein kinase JAK1 (Homo sapiens) (UniProt P23458); assay: Inhibition of human JAK1 at 1 uM using RBER-IRStide as substrate in presence of 33P-ATP by ProQinase assay
[13] = target: Serine/threonine-protein kinase PAK 5 (Homo sapiens) (UniProt Q9P286); assay: Inhibition of human PAK7 at 1 uM using bio-4xCHKT as substrate in presence of 33P-ATP by ProQinase assay
[14] = target: Serine/threonine-protein kinase PAK 6 (Homo sapiens) (UniProt Q9NQU5); assay: Inhibition of human PAK6 at 1 uM using bio-4xCHKT as substrate in presence of 33P-ATP by ProQinase assay
[15] = target: Glycogen synthase kinase-3 beta (Homo sapiens) (UniProt P49841); assay: Inhibition of recombinant human His6-tagged GSK3beta (2 to 420 residues) expressed in baculovirus infected Sf21 cells assessed as remaining activity at 1 uM using phospho-GS2 peptide as substrate incubated for 30 mins in presence of [gamma-33P]ATP by filter binding method relative to control
[16] = target: Angiopoietin-1 receptor (Homo sapiens) (UniProt Q02763); assay: Inhibition of human TIE2 at 1 uM using polyEY as substrate in presence of 33P-ATP by ProQinase assay
[17] = target: Mitogen-activated protein kinase 11 (Homo sapiens) (UniProt Q15759); assay: Inhibition of human P38beta at 1 uM using ATF2 as substrate in presence of 33P-ATP by ProQinase assay
[18] = target: Tyrosine-protein kinase Fes/Fps (Homo sapiens) (UniProt P07332); assay: Inhibition of human FES at 1 uM using polyEY as substrate in presence of 33P-ATP by ProQinase assay
[19] = target: Serine/threonine-protein kinase Sgk2 (Homo sapiens) (UniProt Q9HBY8); assay: Inhibition of human SGK2 at 1 uM using RBER-GSK3 as substrate in presence of 33P-ATP by ProQinase assay
[20] = target: Interleukin-1 receptor-associated kinase 4 (Homo sapiens) (UniProt Q9NWZ3); assay: Inhibition of recombinant human N-terminal GST-tagged IRAK4 (140 to 460 residues) expressed in Escherichia coli assessed as remaining activity at 1 uM using MBP as substrate incubated for 30 mins in presence of [gamma-33P]ATP by filter binding method relative to control
[21] = target: Beta-adrenergic receptor kinase 1 (Homo sapiens) (UniProt P25098); assay: Inhibition of human GRK2 at 1 uM using casein as substrate in presence of 33P-ATP by ProQinase assay
[22] = target: Calcium/calmodulin-dependent protein kinase type II subunit beta (Homo sapiens) (UniProt Q13554); assay: Inhibition of human CAMK2B at 1 uM using RBER-CHKtide as substrate in presence of 33P-ATP by ProQinase assay
[23] = target: Interleukin-1 receptor-associated kinase 1 (Homo sapiens) (UniProt P51617); assay: Inhibition of human IRAK1 at 1 uM using RB-CTF as substrate in presence of 33P-ATP by ProQinase assay
[24] = target: MAP/microtubule affinity-regulating kinase 3 (Homo sapiens) (UniProt P27448); assay: Inhibition of recombinant human N-terminal His6-tagged MARK3 (2 to 729 residues) expressed in baculovirus infected Sf21 cells assessed as remaining activity at 1 uM using CHKtide as substrate incubated for 30 mins in presence of [gamma-33P]ATP by filter binding method relative to control
[25] = target: Tyrosine-protein kinase Lyn (Homo sapiens) (UniProt P07948); assay: Inhibition of human LYN at 1 uM using polyEY as substrate in presence of 33P-ATP by ProQinase assay
[26] = target: Mitogen-activated protein kinase kinase kinase 11 (Homo sapiens) (UniProt Q16584); assay: Inhibition of recombinant human N-terminal GST-tagged MLK3 (96 to 386 residues) expressed in baculovirus infected Sf21 cells assessed as remaining activity at 1 uM using MBP as substrate incubated for 30 mins in presence of [gamma-33P]ATP by filter binding method relative to control

Chain of Ribosomal protein S6 kinase alpha-5 (Homo sapiens) (O75582 whole entry, looked up): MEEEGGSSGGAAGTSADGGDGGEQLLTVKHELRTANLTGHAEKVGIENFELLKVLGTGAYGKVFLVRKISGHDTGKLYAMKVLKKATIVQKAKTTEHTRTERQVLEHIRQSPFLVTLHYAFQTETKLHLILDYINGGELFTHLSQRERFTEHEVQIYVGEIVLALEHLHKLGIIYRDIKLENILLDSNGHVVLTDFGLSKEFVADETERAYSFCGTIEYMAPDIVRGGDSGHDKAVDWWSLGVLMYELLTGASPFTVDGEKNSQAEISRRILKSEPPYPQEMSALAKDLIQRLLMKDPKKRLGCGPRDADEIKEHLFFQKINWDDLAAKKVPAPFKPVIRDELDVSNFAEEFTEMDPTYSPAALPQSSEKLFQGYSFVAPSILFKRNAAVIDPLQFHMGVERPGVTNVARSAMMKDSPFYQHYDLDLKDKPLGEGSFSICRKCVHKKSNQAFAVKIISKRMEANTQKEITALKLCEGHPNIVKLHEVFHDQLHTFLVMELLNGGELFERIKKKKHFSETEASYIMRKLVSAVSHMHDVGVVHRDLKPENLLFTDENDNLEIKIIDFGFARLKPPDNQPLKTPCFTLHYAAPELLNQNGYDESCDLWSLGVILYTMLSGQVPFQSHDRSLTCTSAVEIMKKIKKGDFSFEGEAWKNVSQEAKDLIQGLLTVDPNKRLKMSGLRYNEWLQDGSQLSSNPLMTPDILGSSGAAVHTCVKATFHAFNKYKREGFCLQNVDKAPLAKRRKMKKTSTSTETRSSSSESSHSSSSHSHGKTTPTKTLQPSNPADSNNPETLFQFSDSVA
Chain of Beta-adrenergic receptor kinase 1 (Homo sapiens) (P25098 whole entry): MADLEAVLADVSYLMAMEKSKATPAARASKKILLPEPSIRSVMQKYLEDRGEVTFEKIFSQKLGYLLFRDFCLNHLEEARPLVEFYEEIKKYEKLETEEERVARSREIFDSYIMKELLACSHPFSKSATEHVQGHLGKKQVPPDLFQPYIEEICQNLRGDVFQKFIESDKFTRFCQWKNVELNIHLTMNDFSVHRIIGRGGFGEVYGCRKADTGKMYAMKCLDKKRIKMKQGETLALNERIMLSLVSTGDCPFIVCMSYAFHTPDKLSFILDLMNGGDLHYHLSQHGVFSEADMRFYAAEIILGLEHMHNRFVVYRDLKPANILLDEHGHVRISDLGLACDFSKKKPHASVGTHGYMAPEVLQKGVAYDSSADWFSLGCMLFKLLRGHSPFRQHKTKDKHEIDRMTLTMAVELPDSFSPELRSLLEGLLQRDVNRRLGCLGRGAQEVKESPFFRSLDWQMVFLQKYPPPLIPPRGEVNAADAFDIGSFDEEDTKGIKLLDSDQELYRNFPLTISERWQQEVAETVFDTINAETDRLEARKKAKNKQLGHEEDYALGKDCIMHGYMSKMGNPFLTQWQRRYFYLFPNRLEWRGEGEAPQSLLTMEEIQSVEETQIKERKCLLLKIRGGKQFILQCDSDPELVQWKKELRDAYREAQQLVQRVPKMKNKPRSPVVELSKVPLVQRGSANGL
Chain of Tyrosine-protein kinase Lyn (Homo sapiens) (P07948 2-512 limits assumed): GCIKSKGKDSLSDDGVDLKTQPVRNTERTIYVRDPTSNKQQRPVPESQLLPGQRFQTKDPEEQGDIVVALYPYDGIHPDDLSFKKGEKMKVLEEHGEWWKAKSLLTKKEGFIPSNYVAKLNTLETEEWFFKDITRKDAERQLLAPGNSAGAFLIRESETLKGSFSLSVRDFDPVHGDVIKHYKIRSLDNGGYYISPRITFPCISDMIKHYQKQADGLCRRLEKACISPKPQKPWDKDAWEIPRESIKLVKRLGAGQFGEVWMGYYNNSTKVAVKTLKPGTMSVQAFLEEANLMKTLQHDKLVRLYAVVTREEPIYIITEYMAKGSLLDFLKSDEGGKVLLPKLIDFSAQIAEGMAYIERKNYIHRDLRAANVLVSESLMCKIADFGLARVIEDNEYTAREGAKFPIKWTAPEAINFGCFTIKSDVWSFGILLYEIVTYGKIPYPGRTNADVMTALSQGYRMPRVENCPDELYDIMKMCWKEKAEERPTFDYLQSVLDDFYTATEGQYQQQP
Chain of Serine/threonine-protein kinase PAK 5 (Homo sapiens) (Q9P286 whole entry, looked up): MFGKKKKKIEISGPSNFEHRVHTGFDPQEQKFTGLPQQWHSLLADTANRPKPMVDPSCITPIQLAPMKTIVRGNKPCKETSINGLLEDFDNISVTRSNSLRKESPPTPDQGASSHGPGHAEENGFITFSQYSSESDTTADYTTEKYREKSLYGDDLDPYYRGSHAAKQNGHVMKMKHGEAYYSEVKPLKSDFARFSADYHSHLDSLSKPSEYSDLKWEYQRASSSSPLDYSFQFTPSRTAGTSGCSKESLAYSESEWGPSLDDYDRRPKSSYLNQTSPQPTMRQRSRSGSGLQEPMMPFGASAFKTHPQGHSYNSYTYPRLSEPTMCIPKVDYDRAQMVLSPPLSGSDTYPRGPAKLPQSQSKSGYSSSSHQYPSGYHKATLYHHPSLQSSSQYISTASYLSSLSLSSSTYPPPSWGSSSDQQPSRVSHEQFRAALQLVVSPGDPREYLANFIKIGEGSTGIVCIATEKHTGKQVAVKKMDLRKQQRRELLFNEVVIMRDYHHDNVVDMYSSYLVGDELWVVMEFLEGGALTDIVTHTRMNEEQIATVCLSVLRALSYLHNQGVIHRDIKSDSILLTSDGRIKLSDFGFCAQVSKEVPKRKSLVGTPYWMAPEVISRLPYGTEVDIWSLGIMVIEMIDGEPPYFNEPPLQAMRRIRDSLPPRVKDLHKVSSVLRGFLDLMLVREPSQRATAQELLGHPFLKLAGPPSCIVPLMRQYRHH
Chain of Serine/threonine-protein kinase PLK3 (Homo sapiens) (Q9H4B4 whole entry, looked up): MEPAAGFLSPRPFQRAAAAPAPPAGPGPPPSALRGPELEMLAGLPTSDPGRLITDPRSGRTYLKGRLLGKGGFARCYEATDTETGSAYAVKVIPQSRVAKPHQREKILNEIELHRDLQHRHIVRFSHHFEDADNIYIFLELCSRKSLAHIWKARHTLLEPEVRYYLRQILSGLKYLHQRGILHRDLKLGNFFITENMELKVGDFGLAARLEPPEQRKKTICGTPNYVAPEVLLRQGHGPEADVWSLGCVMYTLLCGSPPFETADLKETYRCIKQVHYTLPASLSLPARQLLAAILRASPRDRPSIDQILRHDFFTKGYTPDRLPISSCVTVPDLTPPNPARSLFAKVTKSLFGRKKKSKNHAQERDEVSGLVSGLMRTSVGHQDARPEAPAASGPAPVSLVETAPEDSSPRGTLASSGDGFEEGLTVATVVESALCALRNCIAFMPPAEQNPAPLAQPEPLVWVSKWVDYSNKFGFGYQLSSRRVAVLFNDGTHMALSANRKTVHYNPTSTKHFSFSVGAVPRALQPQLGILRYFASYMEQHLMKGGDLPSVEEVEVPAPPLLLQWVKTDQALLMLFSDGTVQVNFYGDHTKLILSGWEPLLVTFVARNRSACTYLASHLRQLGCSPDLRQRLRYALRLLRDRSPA
Chain of Mitogen-activated protein kinase kinase kinase 1 (Homo sapiens) (Q13233 whole entry, the tested form may be a part): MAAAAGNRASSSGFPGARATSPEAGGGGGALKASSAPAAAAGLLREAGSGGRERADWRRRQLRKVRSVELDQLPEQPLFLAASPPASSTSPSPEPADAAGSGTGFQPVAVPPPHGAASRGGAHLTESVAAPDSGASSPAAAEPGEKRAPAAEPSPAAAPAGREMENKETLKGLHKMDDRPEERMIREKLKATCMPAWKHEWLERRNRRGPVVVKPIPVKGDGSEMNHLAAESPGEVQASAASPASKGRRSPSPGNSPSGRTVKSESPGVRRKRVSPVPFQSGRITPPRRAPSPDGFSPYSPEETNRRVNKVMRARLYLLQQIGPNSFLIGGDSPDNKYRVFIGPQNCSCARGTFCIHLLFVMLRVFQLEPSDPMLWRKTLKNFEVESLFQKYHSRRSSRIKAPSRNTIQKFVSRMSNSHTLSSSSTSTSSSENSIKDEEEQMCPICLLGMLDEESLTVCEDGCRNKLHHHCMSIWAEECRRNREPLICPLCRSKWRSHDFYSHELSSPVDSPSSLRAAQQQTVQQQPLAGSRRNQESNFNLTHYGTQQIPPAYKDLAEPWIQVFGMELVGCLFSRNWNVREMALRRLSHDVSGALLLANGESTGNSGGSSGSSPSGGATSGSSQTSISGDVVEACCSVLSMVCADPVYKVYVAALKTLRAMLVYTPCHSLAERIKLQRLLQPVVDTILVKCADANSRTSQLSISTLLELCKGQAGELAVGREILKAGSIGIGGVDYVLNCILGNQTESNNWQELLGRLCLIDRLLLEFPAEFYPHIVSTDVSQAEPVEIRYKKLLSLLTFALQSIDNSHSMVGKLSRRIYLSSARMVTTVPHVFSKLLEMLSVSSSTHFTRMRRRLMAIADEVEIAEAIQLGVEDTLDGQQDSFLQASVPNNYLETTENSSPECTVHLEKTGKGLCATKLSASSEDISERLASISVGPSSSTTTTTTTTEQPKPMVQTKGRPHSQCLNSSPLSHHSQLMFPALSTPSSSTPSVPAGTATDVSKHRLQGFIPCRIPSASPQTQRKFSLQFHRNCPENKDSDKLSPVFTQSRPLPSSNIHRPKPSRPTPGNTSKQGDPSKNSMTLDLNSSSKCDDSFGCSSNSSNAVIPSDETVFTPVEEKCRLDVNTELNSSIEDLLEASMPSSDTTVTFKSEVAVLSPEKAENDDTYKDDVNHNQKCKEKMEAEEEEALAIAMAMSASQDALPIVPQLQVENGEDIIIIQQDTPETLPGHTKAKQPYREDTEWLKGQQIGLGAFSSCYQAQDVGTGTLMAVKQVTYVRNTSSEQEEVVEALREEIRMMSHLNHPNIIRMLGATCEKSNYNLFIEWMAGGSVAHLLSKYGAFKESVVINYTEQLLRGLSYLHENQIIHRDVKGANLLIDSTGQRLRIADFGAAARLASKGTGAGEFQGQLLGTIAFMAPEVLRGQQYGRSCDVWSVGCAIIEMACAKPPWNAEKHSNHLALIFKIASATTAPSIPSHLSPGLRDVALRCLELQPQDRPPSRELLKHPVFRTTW

CC(C)(O)CNc1ncc(-c2ccnc(Nc3ccnc(Cl)c3)n2)c(CC2CC2)n1
inactive: inhibition [1] | inhibition [2] | inhibition [4] | inhibition [5] | inhibition [8] | inhibition [9] | inhibition [11] | inhibition [12] | inhibition [13] | inhibition [14] | inhibition [16] | inhibition [17] | inhibition [18] | inhibition [19] | inhibition [21] | inhibition [22] | inhibition [23] | inhibition [25]
111%: Activity [10]
133%: Activity [20]
105%: Activity [7]
109%: Activity [3] | Activity [24]
129%: Activity [26]
51%: Activity [15]
117%: Activity [6]
